Laboratory results from ChEMBL document CHEMBL1681775, “Design of a novel pyrrolidine scaffold utilized in the discovery of potent and selective human β3 adrenergic receptor agonists” (Bioorg Med Chem Lett, 2011).
Values after ≈ are worked out from the molar mass of the structure shown.

Key:
[1] = target: T1, Beta-3 adrenergic receptor (Homo sapiens, UniProt P13945); assay: Agonist activity at human beta3 adrenergic receptor; assay type: functional
Target sequence in this assay (P13945 whole entry): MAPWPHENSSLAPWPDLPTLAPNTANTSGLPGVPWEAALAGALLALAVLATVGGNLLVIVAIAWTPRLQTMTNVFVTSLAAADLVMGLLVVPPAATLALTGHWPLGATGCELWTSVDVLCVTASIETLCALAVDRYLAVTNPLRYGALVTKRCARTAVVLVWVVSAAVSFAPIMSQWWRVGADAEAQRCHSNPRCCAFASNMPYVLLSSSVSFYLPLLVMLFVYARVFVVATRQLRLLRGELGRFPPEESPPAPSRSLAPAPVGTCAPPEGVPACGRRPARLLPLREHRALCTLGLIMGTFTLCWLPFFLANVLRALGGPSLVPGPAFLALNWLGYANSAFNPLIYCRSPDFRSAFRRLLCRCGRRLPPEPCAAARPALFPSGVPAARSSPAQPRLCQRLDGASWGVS

[2] = target: T1, Beta-3 adrenergic receptor; assay: Agonist activity at human beta3 adrenergic receptor relative to control; assay type: functional
Target sequence in this assay (P13945 whole entry, looked up): as the sequence (P13945 whole entry) above

[3] = target: T2, Beta-1 adrenergic receptor (Homo sapiens, UniProt P08588); assay: Agonist activity at human beta1 adrenergic receptor; assay type: functional
[4] = target: T3, Beta-2 adrenergic receptor (Homo sapiens, UniProt P07550); assay: Agonist activity at human beta2 adrenergic receptor; assay type: functional
[5] = Mutagenic activity in Salmonella Typhimurium assessed as 2 fold increase of revertants at 30 to 600 ug/plate by AMES test relative to control in presence of S9 fraction; assay type: toxicity; settings: salmonella enterica subsp. enterica serovar typhimurium, in the assay text read “30 to 6000 ug/plate” for “30 to 600 ug/plate”
Outline: (§1)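 Ames microbial mutagenesis assay in bacterial strains, run with and without S-9 metabolic activation. A positive response was defined as a 2-fold or greater increase in revertants over the control.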

[6] = Mutagenic activity in Salmonella Typhimurium assessed as 2 fold increase of revertants at 30 to 600 ug/plate by AMES test relative to control in absence of S9 fraction; assay type: toxicity; settings: salmonella enterica subsp. enterica serovar typhimurium, in the assay text read “30 to 6000 ug/plate” for “30 to 600 ug/plate”; outline: as §1
[7] = Half life in iv dosed rat; assay type: ADME, organism-based; settings: in vivo
[8] = Volume of distribution in rat; assay type: ADME, organism-based; settings: in vivo
[9] = Oral bioavailability rat; assay type: ADME, organism-based; settings: in vivo
[10] = Plasma clearance in iv dosed dog; assay type: ADME, organism-based, Canis lupus familiaris
[11] = (§2) Half life in iv dosed dog; assay type: ADME, organism-based, Canis lupus familiaris; settings: in vivo
[12] = Volume of distribution in dog; assay type: ADME, organism-based, Canis lupus familiaris; settings: in vivo
[13] = Oral bioavailability in dog; assay type: ADME, organism-based, Canis lupus familiaris; settings: in vivo
[14] = Plasma clearance in iv dosed rhesus monkey; assay type: ADME, organism-based, Macaca mulatta
[15] = Half life in iv dosed rhesus monkey; assay type: ADME, organism-based, Macaca mulatta; settings: in vivo
[16] = Volume of distribution in rhesus monkey; assay type: ADME, organism-based, Macaca mulatta; settings: in vivo
[17] = Oral bioavailability in rhesus monkey; assay type: ADME, organism-based, Macaca mulatta; settings: in vivo
Cytochrome P450 3A4 = Cytochrome P450 3A4 (Homo sapiens, UniProt P08684); assay: Inhibition of CYP3A4; assay type: ADME
Cytochrome P450 2D6 = Cytochrome P450 2D6 (Homo sapiens, UniProt P10635); assay: Inhibition of CYP2D6; assay type: ADME
Cytochrome P450 2C9 = Cytochrome P450 2C9 (Homo sapiens, UniProt P11712); assay: Inhibition of CYP2C9; assay type: ADME
Cytochrome P450 2C8 = target: T4, Cytochrome P450 2C8 (Homo sapiens, UniProt P10632); assay: Inhibition of CYP2C8; assay type: ADME
T4 sequence (P10632 whole entry): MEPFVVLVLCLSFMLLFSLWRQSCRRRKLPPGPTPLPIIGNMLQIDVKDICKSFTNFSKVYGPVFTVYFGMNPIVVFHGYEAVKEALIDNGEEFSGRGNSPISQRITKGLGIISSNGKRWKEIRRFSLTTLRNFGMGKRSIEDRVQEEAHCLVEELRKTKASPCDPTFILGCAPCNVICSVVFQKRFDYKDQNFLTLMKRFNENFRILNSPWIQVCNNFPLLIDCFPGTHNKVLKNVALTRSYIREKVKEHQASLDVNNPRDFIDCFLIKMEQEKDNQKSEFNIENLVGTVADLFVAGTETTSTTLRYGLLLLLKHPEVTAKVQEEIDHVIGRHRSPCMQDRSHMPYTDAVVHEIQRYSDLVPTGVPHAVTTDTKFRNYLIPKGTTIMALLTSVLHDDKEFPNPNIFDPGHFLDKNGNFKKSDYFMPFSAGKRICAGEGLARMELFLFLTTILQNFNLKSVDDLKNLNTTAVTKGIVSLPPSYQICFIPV

[18] = Solubility of the compound at pH < 5.2; assay type: physicochemical
[19] = Solubility of the compound at pH 7.4; assay type: physicochemical; settings: buffer
Nav1.5 = Nav1.5 (Homo sapiens, UniProt Q14524); assay: Inhibition of human Nav1.5 at 30 uM
[20] = target: Voltage-gated inwardly rectifying potassium channel KCNH2 (Homo sapiens, UniProt Q12809); assay: Inhibition of human ERG
[21] = Metabolic stability in dog liver microsomes assessed as compound remaining after 45 mins; assay type: ADME, Canis lupus familiaris, Microsome; settings: read-out: Stability
[22] = Metabolic stability in human liver microsomes assessed as compound remaining after 45 mins; assay type: ADME, Microsome; settings: read-out: Stability
[23] = Metabolic stability in rat liver microsomes assessed as compound remaining after 45 mins; assay type: ADME, Microsome; settings: read-out: Stability
[24] = Metabolic stability in rhesus monkey liver microsomes assessed as compound remaining after 45 mins; assay type: ADME, Macaca mulatta, Microsome; settings: read-out: Stability
[25] = Mutagenic activity in Salmonella Typhimurium by AMES test in presence of S9 fraction; assay type: toxicity; settings: salmonella enterica subsp. enterica serovar typhimurium, in the assay text read “5-fluorouracil forward mutation assay” for “AMES test”
[26] = target: T2, Beta-1 adrenergic receptor; assay: Binding affinity to human beta1 adrenergic receptor
[27] = target: T3, Beta-2 adrenergic receptor; assay: Binding affinity to human beta2 adrenergic receptor
Canis familiaris = assay: as §2; assay type: ADME, organism-based, Canis lupus familiaris; settings: in vivo
Homo sapiens [28] = species on record: Homo sapiens; assay: Selectivity ratio of human beta3 adrenergic receptor to human beta1 adrenergic receptor
Homo sapiens [29] = species on record: Homo sapiens; assay: Selectivity ratio of human beta3 adrenergic receptor to human beta2 adrenergic receptor

Sequence of Cytochrome P450 2D6 (P10635 whole entry): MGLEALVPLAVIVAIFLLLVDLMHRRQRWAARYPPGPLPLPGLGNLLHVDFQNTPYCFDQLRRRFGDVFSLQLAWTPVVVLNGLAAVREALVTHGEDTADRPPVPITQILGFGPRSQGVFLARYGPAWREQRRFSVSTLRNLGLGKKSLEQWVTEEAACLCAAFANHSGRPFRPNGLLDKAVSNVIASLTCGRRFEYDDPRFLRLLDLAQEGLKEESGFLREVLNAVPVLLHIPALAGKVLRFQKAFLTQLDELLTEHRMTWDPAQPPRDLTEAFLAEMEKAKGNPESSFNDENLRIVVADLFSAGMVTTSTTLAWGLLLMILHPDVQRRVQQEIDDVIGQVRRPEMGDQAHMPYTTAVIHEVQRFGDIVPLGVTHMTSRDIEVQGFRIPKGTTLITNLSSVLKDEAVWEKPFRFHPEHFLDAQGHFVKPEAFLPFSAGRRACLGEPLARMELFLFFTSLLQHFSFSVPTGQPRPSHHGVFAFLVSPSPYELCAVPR
Sequence of Cytochrome P450 3A4 (P08684 whole entry): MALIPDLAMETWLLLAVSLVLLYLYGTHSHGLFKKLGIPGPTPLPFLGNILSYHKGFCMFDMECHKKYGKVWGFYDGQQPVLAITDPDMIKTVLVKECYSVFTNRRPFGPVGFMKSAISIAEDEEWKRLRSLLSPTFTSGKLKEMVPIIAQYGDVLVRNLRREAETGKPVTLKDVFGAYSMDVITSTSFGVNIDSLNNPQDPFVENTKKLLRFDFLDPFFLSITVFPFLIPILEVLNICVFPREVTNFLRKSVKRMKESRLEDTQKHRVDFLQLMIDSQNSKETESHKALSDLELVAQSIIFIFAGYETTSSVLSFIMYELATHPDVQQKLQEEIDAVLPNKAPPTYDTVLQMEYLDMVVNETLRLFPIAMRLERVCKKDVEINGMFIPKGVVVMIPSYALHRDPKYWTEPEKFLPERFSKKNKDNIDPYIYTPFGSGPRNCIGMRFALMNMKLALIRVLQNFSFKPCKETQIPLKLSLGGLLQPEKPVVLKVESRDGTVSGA
T3 sequence (P07550 whole entry): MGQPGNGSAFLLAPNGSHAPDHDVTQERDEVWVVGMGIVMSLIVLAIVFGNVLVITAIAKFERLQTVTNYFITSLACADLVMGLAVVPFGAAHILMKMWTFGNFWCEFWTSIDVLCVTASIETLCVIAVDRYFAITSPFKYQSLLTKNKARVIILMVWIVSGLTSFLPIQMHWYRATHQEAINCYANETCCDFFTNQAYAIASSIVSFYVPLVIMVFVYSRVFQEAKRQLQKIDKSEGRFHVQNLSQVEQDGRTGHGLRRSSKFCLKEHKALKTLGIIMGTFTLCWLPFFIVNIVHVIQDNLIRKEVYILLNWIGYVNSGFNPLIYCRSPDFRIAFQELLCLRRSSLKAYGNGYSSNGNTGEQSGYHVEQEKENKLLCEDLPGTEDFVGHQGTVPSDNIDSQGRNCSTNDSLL
T2 sequence (P08588 whole entry): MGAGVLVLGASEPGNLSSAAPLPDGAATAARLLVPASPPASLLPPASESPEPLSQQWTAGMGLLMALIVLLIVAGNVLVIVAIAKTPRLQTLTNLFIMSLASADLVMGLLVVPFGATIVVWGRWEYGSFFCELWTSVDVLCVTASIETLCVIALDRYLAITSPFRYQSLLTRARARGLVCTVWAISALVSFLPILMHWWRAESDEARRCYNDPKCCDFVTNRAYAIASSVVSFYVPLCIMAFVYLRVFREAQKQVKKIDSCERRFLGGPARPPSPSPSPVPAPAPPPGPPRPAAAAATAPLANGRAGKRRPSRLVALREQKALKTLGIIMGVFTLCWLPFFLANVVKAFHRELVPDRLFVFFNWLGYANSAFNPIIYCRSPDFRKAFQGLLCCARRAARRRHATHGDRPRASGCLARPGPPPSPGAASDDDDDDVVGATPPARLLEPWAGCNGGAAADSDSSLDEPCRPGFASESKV
Sequence of Voltage-gated inwardly rectifying potassium channel KCNH2 (Q12809 whole entry): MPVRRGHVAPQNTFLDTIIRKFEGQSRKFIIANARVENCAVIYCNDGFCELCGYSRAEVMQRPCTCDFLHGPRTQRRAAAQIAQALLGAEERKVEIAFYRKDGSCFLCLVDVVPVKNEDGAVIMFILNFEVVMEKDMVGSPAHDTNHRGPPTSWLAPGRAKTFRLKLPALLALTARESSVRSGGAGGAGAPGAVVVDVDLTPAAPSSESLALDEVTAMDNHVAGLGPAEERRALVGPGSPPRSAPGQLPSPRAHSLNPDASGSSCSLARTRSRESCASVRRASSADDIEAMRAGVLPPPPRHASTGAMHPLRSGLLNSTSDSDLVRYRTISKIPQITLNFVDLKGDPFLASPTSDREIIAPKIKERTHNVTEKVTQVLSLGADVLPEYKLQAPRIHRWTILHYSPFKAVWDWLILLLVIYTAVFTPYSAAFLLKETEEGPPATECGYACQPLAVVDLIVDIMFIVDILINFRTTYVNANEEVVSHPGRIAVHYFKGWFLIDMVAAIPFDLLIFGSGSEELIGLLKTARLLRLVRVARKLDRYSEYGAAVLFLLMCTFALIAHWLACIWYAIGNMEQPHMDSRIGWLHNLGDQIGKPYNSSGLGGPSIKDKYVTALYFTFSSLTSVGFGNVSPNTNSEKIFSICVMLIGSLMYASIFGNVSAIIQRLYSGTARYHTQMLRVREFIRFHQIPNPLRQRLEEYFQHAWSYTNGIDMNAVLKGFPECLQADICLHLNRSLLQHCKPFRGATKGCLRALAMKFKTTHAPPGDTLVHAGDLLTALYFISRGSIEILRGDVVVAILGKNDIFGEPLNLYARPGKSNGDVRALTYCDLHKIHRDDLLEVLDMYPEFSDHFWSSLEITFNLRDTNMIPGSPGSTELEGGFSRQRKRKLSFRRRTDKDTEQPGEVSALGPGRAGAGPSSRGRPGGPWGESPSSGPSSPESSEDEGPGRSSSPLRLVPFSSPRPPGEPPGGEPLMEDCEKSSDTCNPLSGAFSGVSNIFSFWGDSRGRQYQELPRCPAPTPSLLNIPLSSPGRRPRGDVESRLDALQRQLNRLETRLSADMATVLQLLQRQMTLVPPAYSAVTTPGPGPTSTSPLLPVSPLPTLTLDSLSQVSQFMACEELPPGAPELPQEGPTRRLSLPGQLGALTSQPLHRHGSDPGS
Sequence of Cytochrome P450 2C9 (P11712 whole entry): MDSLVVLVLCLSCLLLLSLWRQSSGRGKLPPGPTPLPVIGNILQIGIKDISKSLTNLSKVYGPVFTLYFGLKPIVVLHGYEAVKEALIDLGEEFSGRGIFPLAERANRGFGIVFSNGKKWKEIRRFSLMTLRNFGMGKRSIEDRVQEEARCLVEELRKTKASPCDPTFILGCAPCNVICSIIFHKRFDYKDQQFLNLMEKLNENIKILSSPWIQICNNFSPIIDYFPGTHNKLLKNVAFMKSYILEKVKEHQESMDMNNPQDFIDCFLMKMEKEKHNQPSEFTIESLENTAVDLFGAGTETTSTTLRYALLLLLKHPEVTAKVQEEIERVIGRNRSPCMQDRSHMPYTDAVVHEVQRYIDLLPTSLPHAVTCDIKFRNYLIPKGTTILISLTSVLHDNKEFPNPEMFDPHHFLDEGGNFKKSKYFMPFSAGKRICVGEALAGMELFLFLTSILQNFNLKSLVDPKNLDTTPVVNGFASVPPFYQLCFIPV

Work on `O=S(=O)(Nc1ccc(CC2CC[C@H]([C@H](O)c3ccccc3)N2)cc1)c1ccc(-c2nc(-c3ccc(C(F)(F)F)cc3)cs2)cc1` (mixture of isomers) yielded an EC50 ([1]; read-out: EC50) of 0.015 µM, an Activity [2] of 101% and an IC50 [3] of 2.93 µM. The IC50 [4] was 2.18 µM.

`O=S(=O)(Nc1ccc(CCNC[C@H](O)c2ccccc2)cc1)c1ccc(-c2nc(-c3ccc(C(F)(F)F)cc3)cs2)cc1` gave an EC50 ([1]; read-out: EC50) of 0.011 µM, an Activity [2] of 95% and an IC50 [3] of 1.04 µM. It also gave an IC50 [4] of 0.78 µM.

With `Nc1ccc(C[C@@H]2CC[C@H]([C@H](O)c3ccccc3)N2)cc1` the Activity [5] was “Non-toxic” and the Activity [6] was “Non-toxic”.

For `CC(Cc1ccc(NS(=O)(=O)c2ccc(-c3nc(-c4ccc(C(F)(F)F)cc4)cs3)cc2)cc1)NC(C)[C@H](O)c1ccccc1` (mixture of isomers), the EC50 [1] was “Not Active”.

Compound `O=S(=O)(Nc1ccc(CC2CC[C@H]([C@@H](O)c3ccccc3)N2)cc1)c1ccc(-c2nc(-c3ccc(C(F)(F)F)cc3)cs2)cc1` (mixture of isomers) has an EC50 ([1]; read-out: EC50) of 1.31 µM, an Activity [2] of 104% and an IC50 [3] of 1.52 µM. It also gave an IC50 [4] of 2.79 µM.

`Nc1nc(CC(=O)Nc2ccc(C[C@@H]3CC[C@H]([C@H](O)c4ccccc4)N3)cc2)cs1` gave a half-life [7] of 7.7 h, a Vd [8] of 5.8 L/kg and a bioavailability [9] of 12%. For the same compound, the clearance [10] was 1.38 L/h/kg, the half-life [11] was 8.3 h and the Vd [12] was 14 L/kg. The bioavailability [13] was 18%, the clearance [14] was 2.6 L/h/kg and the half-life [15] was 9.9 h. It also gave a Vd [16] of 26.4 L/kg, a bioavailability [17] of 14% and an EC50 ([1]; read-out: EC50) of 0.00098 µM. For the same compound, the Activity [2] was 99%, the IC50 [3] was > 20 µM and the IC50 [4] was > 20 µM. The INH (Cytochrome P450 3A4) was > 100 µM, the INH (Cytochrome P450 2D6) was 2.2 µM and the INH (Cytochrome P450 2C9) was > 100 µM. For the same compound, the INH (Cytochrome P450 2C8) was > 100 µM, the solubility [18] was > 1.8 mg/mL and the solubility [19] was 1.3 mg/mL (≈ 3.08 mM). It also gave an inhibition at 30 µM (Nav1.5) of 26%, an IC50 [20] of 11.2 µM and a remaining at 0.75 h [21] of 23%. The remaining at 0.75 h [22] was 40%, the remaining at 0.75 h [23] was 13% and the remaining at 0.75 h [24] was 77%. The Activity [25] was “Non-toxic”, the IC50 [26] was > 20 µM and the IC50 [27] was > 20 µM.

`O=S(=O)(Nc1ccc(C[C@H]2CC[C@H]([C@H](O)c3ccccc3)N2)cc1)c1ccc(-c2nc(-c3ccc(C(F)(F)F)cc3)cs2)cc1` gave an EC50 ([1]; read-out: EC50) of 0.083 µM, an Activity [2] of 76% and an IC50 [3] of 0.242 µM. For the same compound, the IC50 [4] was 0.297 µM, the INH (Cytochrome P450 3A4) was > 50 µM and the INH (Cytochrome P450 2D6) was > 50 µM.

In the case of `O=S(=O)(Nc1ccc(CCNC[C@H](O)c2cccnc2)cc1)c1ccc(-c2nc(-c3ccc(C(F)(F)F)cc3)cs2)cc1`, the half-life [7] is reported as 8.1 h, the Vd [8] is reported as 23 L/kg and the t1/2 (Canis familiaris) is reported as 14 h. The Vd [12] was 12 L/kg, the Vd [16] was 6.2 L/kg and the Selectivity ratio (Homo sapiens [28]) was 1000. For the same compound, the Selectivity ratio (Homo sapiens [29]) was 1000.

For `O=S(=O)(Nc1ccc(CC2CC[C@@H]([C@@H](O)c3ccccc3)N2)cc1)c1ccc(-c2nc(-c3ccc(C(F)(F)F)cc3)cs2)cc1` (mixture of isomers), the EC50 ([1]; read-out: EC50) was 2.03 µM, the Activity [2] was 89% and the IC50 [3] was 1.78 µM. The IC50 [4] was 3.53 µM.

Work on `O=S(=O)(Nc1ccc(CC2CC[C@@H]([C@H](O)c3ccccc3)N2)cc1)c1ccc(-c2nc(-c3ccc(C(F)(F)F)cc3)cs2)cc1` (mixture of isomers) yielded an EC50 ([1]; read-out: EC50) of 0.081 µM, an Activity [2] of 104% and an IC50 [3] of 2.15 µM. The IC50 [4] was 3.53 µM.

Compound `O=S(=O)(Nc1ccc(C[C@@H]2CC[C@H]([C@H](O)c3ccccc3)N2)cc1)c1ccc(-c2nc(-c3ccc(C(F)(F)F)cc3)cs2)cc1` has an EC50 ([1]; read-out: EC50) of 0.0041 µM, an Activity [2] of 95% and an IC50 [3] of 2.19 µM. The IC50 [4] was 2.51 µM, the INH (Cytochrome P450 3A4) was > 50 µM and the INH (Cytochrome P450 2D6) was > 50 µM.
